Test results taken from ChEMBL document CHEMBL1926570, “Ultrasound mediated catalyst free synthesis of 6H-1-benzopyrano[4,3-b]quinolin-6-ones leading to novel quinoline derivatives: their evaluation as potential anti-cancer agents” (Bioorg Med Chem, 2012).

test system: K562; assay: Cytotoxicity against human K562 cells after 24 hrs by MTT assay; format: functional, cell-based; settings: K562, 24 h
Procedure, shortened: (§1)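 Cells obtained from National Center for Cell Sciences, Pune, and grown in RPMI-1640 with 10% heat-inactivated FBS, penicillin/streptomycin and 2 mM glutamine at 37 °C, 5% CO₂. Seeded at 5 × 10³ cells/well and treated with or without compound at 1 and 10 for 24 h. MTT (5 mg/ml in PBS) was added for 2 h at 37 °C, then DMSO, and absorbance read at 570 nm. Triplicate wells per point; IC50 is 50% growth inhibition relative to untreated cells.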

Point of comparison: `NS(=O)(=O)c1cc(C(=O)O)cc([N+](=O)[O-])c1NCc1cc2ccccc2nc1-c1ccccc1O`, IC50 10 µM. Against it:
- CS(=O)(=O)N(Cc1cn(Cc2cc3ccccc3nc2-c2ccccc2O)nn1)c1ccccc1I — within 1.5-fold, 13 µM
- Cc1ccc2nc(-c3ccccc3O)c(CO)cc2c1 — within 1.5-fold, 12 µM
- NCc1cc2ccccc2nc1-c1ccccc1O — 2.3-fold higher, 23 µM
- O=c1oc2ccccc2c2nc3ccccc3cc12 — 4.3-fold higher, 43 µM
- O=c1oc2ccccc2c2nc3ccc(Cl)cc3cc12 — 3.2-fold higher, 32 µM
- COc1ccc2c(c1)[nH]c1c(C)nccc12 [HARMINE] — 4.5-fold higher, 45 µM
- O=c1oc2ccccc2c2nc3cc(F)ccc3cc12 — 3.5-fold higher, 35 µM
- Cc1ccc2nc3c(cc2c1)c(=O)oc1ccccc13 — 2.3-fold higher, 23 µM
- O=c1oc2ccccc2c2nc3cc(Br)ccc3cc12 — 2.3-fold higher, 23 µM
- OCc1cc2ccccc2nc1-c1ccccc1O — 7.4-fold higher, 74 µM
- OCc1cc2cc(F)c(F)cc2nc1-c1ccccc1O — within 1.5-fold, 12 µM
- O=c1oc2ccccc2c2nc3cc(F)c(F)cc3cc12 — 4.1-fold higher, 41 µM
- COc1ccc2nc3c(cc2c1)c(=O)oc1ccccc13 — 3.9-fold higher, 39 µM
- OCc1cc2cc(Cl)ccc2nc1-c1ccccc1O — within 1.5-fold, 11 µM
- O=c1oc2ccccc2c2nc3c(F)c(F)ccc3cc12 — 2.8-fold higher, 28 µM
- [N-]=[N+]=NCc1cc2ccccc2nc1-c1ccccc1O — within 1.5-fold, 11 µM
- O=c1oc2ccccc2c2nc3ccc(F)cc3cc12 — 3.7-fold higher, 37 µM
- COc1cccc2cc3c(=O)oc4ccccc4c3nc12 — 3.5-fold higher, 35 µM

molecular target: T1, NAD-dependent protein deacetylase sirtuin-1 (Homo sapiens) (UniProt Q96EB6); assay: Inhibition of human N-terminally hexa-his-tagged SIRT1 expressed in Escherichia coli BL21 (DE3) at 10 uM after 15 mins by […]; settings: not given
T1 sequence (whole entry): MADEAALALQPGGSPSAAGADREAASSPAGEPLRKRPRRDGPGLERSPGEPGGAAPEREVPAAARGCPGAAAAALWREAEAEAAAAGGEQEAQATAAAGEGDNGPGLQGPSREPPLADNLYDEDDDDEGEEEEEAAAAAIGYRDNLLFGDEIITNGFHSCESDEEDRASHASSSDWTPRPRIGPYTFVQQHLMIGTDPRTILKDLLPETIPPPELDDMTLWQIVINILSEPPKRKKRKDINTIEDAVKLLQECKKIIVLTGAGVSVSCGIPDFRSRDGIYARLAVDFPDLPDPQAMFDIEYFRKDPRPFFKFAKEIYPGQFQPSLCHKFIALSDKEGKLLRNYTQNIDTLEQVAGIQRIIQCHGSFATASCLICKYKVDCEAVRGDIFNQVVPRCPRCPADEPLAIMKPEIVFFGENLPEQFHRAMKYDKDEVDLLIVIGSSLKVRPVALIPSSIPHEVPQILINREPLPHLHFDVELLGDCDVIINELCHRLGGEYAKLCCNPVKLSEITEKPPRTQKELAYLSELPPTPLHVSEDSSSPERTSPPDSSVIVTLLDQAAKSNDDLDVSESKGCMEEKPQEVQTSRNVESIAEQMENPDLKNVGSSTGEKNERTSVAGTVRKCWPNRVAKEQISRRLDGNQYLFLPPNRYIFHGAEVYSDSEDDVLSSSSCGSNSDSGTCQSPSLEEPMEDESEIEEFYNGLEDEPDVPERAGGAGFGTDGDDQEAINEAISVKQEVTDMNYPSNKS
Procedure, shortened: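 Commercial SIRT1 fluorescence kit using bacterially purified human Sirt1, fluorophore-labelled substrate peptide (25) and NAD⁺ (25), with or without compound at 10, for 15 min at 37 °C. Stop solution was then added for 45 min at room temperature. Fluorescence read at Ex 360/Em 450 nm. The no-enzyme blank and the compound autofluorescence (no-enzyme) control were subtracted.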

Point of comparison: `NS(=O)(=O)c1cc(C(=O)O)cc([N+](=O)[O-])c1NCc1cc2ccccc2nc1-c1ccccc1O`, inhibition 61%. Against it:
- CS(=O)(=O)N(Cc1cn(Cc2cc3ccccc3nc2-c2ccccc2O)nn1)c1ccccc1I — higher, 62%
- NCc1cc2ccccc2nc1-c1ccccc1O — lower, 59%
- OCc1cc2cc(F)c(F)cc2nc1-c1ccccc1O — lower, 48%
- O=c1oc2ccccc2c2nc3c(F)c(F)ccc3cc12 — lower, 48%
- [N-]=[N+]=NCc1cc2ccccc2nc1-c1ccccc1O — lower, 53%

test system: MDA-MB-231; assay: Cytotoxicity against human MDA-MB-231 cells after 24 hrs by MTT assay; format: functional, cell-based; settings: MDA-MB-231, 24 h; procedure, shortened: as §1

Point of comparison: `CS(=O)(=O)N(Cc1cn(Cc2cc3ccccc3nc2-c2ccccc2O)nn1)c1ccccc1I`, IC50 8 µM. Against it:
- Cc1ccc2nc(-c3ccccc3O)c(CO)cc2c1 — higher, > 100 µM
- NCc1cc2ccccc2nc1-c1ccccc1O — 2.4-fold higher, 19 µM
- O=c1oc2ccccc2c2nc3ccccc3cc12 — 1.5-fold higher, 12 µM
- NS(=O)(=O)c1cc(C(=O)O)cc([N+](=O)[O-])c1NCc1cc2ccccc2nc1-c1ccccc1O — the same, 8 µM
- O=c1oc2ccccc2c2nc3ccc(Cl)cc3cc12 — 1.8-fold higher, 14 µM
- COc1ccc2c(c1)[nH]c1c(C)nccc12 [HARMINE] — 6.8-fold higher, 54 µM
- O=c1oc2ccccc2c2nc3cc(F)ccc3cc12 — 3.6-fold higher, 29 µM
- Cc1ccc2nc3c(cc2c1)c(=O)oc1ccccc13 — 1.5-fold higher, 12 µM
- O=c1oc2ccccc2c2nc3cc(Br)ccc3cc12 — 2.4-fold higher, 19 µM
- OCc1cc2ccccc2nc1-c1ccccc1O — higher, > 100 µM
- OCc1cc2cc(F)c(F)cc2nc1-c1ccccc1O — higher, > 100 µM
- O=c1oc2ccccc2c2nc3cc(F)c(F)cc3cc12 — the same, 8 µM
- COc1ccc2nc3c(cc2c1)c(=O)oc1ccccc13 — within 1.5-fold, 9 µM
- OCc1cc2cc(Cl)ccc2nc1-c1ccccc1O — higher, > 100 µM
- O=c1oc2ccccc2c2nc3c(F)c(F)ccc3cc12 — 2.9-fold higher, 23 µM
- [N-]=[N+]=NCc1cc2ccccc2nc1-c1ccccc1O — 1.5-fold higher, 12 µM
- O=c1oc2ccccc2c2nc3ccc(F)cc3cc12 — within 1.5-fold, 11 µM
- COc1cccc2cc3c(=O)oc4ccccc4c3nc12 — 2-fold higher, 16 µM

test system: IMR-32; assay: Cytotoxicity against human IMR32 cells after 24 hrs by MTT assay; format: functional, cell-based; settings: IMR-32, 24 h; procedure, shortened: as §1

Point of comparison: `O=c1oc2ccccc2c2nc3ccc(F)cc3cc12`, IC50 43 µM. Against it:
- CS(=O)(=O)N(Cc1cn(Cc2cc3ccccc3nc2-c2ccccc2O)nn1)c1ccccc1I — within 1.5-fold, 38 µM
- Cc1ccc2nc(-c3ccccc3O)c(CO)cc2c1 — higher, > 100 µM
- NCc1cc2ccccc2nc1-c1ccccc1O — within 1.5-fold, 46 µM
- O=c1oc2ccccc2c2nc3ccccc3cc12 — 1.5-fold lower, 28 µM
- NS(=O)(=O)c1cc(C(=O)O)cc([N+](=O)[O-])c1NCc1cc2ccccc2nc1-c1ccccc1O — 2.4-fold lower, 18 µM
- O=c1oc2ccccc2c2nc3ccc(Cl)cc3cc12 — within 1.5-fold, 46 µM
- COc1ccc2c(c1)[nH]c1c(C)nccc12 [HARMINE] — 1.6-fold higher, 68 µM
- O=c1oc2ccccc2c2nc3cc(F)ccc3cc12 — within 1.5-fold, 41 µM
- Cc1ccc2nc3c(cc2c1)c(=O)oc1ccccc13 — within 1.5-fold, 33 µM
- O=c1oc2ccccc2c2nc3cc(Br)ccc3cc12 — 1.9-fold lower, 23 µM
- OCc1cc2ccccc2nc1-c1ccccc1O — higher, > 100 µM
- OCc1cc2cc(F)c(F)cc2nc1-c1ccccc1O — within 1.5-fold, 63 µM
- O=c1oc2ccccc2c2nc3cc(F)c(F)cc3cc12 — 1.7-fold lower, 25 µM
- COc1ccc2nc3c(cc2c1)c(=O)oc1ccccc13 — within 1.5-fold, 36 µM
- OCc1cc2cc(Cl)ccc2nc1-c1ccccc1O — 1.5-fold higher, 65 µM
- O=c1oc2ccccc2c2nc3c(F)c(F)ccc3cc12 — within 1.5-fold, 36 µM
- [N-]=[N+]=NCc1cc2ccccc2nc1-c1ccccc1O — 1.8-fold lower, 24 µM
- COc1cccc2cc3c(=O)oc4ccccc4c3nc12 — within 1.5-fold, 46 µM

test system: COLO 205; assay: Cytotoxicity against human COLO205 cells after 24 hrs by MTT assay; format: functional, cell-based; settings: COLO 205, 24 h; procedure, shortened: as §1

Point of comparison: `NS(=O)(=O)c1cc(C(=O)O)cc([N+](=O)[O-])c1NCc1cc2ccccc2nc1-c1ccccc1O`, IC50 19 µM. Against it:
- CS(=O)(=O)N(Cc1cn(Cc2cc3ccccc3nc2-c2ccccc2O)nn1)c1ccccc1I — 1.6-fold lower, 12 µM
- Cc1ccc2nc(-c3ccccc3O)c(CO)cc2c1 — higher, > 100 µM
- NCc1cc2ccccc2nc1-c1ccccc1O — 1.7-fold higher, 32 µM
- O=c1oc2ccccc2c2nc3ccccc3cc12 — within 1.5-fold, 18 µM
- O=c1oc2ccccc2c2nc3ccc(Cl)cc3cc12 — within 1.5-fold, 16 µM
- COc1ccc2c(c1)[nH]c1c(C)nccc12 [HARMINE] — 2.4-fold higher, 46 µM
- O=c1oc2ccccc2c2nc3cc(F)ccc3cc12 — within 1.5-fold, 21 µM
- Cc1ccc2nc3c(cc2c1)c(=O)oc1ccccc13 — 1.5-fold higher, 29 µM
- O=c1oc2ccccc2c2nc3cc(Br)ccc3cc12 — 2-fold higher, 38 µM
- OCc1cc2ccccc2nc1-c1ccccc1O — 2.1-fold higher, 40 µM
- OCc1cc2cc(F)c(F)cc2nc1-c1ccccc1O — higher, > 100 µM
- O=c1oc2ccccc2c2nc3cc(F)c(F)cc3cc12 — 1.7-fold lower, 11 µM
- COc1ccc2nc3c(cc2c1)c(=O)oc1ccccc13 — 2.2-fold higher, 41 µM
- OCc1cc2cc(Cl)ccc2nc1-c1ccccc1O — within 1.5-fold, 24 µM
- O=c1oc2ccccc2c2nc3c(F)c(F)ccc3cc12 — 1.5-fold higher, 29 µM
- [N-]=[N+]=NCc1cc2ccccc2nc1-c1ccccc1O — the same, 19 µM
- O=c1oc2ccccc2c2nc3ccc(F)cc3cc12 — within 1.5-fold, 17 µM
- COc1cccc2cc3c(=O)oc4ccccc4c3nc12 — within 1.5-fold, 24 µM
